This is a sample that favours compounds with a hit; in the whole collection about 1.9% have one here.
UCH37 inh – inhibitors of human UCH37 deubiquitinase, primary screen, biochemical, Ub-AMC cleavage, fluorescence. inhibition, % (no concentration beside the values). Ubiquitin carboxyl-terminal hydrolase isozyme L5 (Homo sapiens), Q9Y5K5. 330,000 compounds, 0.33% hits. purified proteasome/UCH37;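 active = mean inhibition over replicate wells above about 20%, limit read from the data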;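 also: 0% = compound-free wells with enzyme and 100% = wells lacking proteasome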
Target sequence (Q9Y5K5 whole entry, looked up): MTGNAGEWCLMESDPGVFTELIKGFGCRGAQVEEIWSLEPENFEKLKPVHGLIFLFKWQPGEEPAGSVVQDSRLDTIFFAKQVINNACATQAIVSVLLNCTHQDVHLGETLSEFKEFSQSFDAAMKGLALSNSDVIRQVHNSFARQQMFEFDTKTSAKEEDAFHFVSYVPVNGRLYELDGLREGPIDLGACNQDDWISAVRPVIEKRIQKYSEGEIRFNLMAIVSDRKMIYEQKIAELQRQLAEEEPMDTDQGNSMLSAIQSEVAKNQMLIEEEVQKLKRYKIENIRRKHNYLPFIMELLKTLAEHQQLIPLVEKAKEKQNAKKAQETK
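Assay system: Proteasome-bound UCH37. Buffer or medium: pH 7.4 Tris-HCl (50 mM) with ovalbumin, ATP-MgCl2, DTT. Incubation: 30 min preincubation with enzyme, 25 min cleavage at room temperature. Measured by: fluorescence, ex 355 nm, em 460 nm. Read-out basis: percent inhibition. Control set: wells without proteasome as full block, compound-free enzyme plus substrate as uninhibited.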
aDG glyco up – activators of alpha-DG glycosylation, primary screen, uHTS, Pro5-aDG cells, AlphaScreen | activation, % at 10 µM | 360,000 compounds, 0.22% hits | alpha-DG glycosylation AlphaScreen (IIH6); 0% Pro5, 100% B10-LARGE cell signal;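 active = activation of at least 8% versus controls, or a plate z-score of at least 8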;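 also: Pro5 are CHO cells carrying HIG-tagged alpha-DG that lacks glycosylation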
MsrA inhibitor – bovine MsrA enzyme inhibitors, primary screen, biochemical, absorbance, HTS | Methionine sulfoxide reductase A (Bos taurus) | AID 651718, 2012 | inhibition, % at 15.5 µM | purified bovine MsrA, absorbance read-out | 360,000 compounds, 0.75% hits; in the data active = inhibition above about 4.5%;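 also: 0% = vehicle wells with enzyme and 100% = reference inhibitor wells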
N-glyco inh – increase of ERlucT glycosylation luciferase signal, primary screen, N-linked glycosylation inhibitor project, D54 ERlucT cells, luminescence, set 2; D54 ERlucT glycosylation luciferase reporter, 24 h; percent of 100 nM tunicamycin response; reporter increase, % at 12.5 µM; 360,000 compounds, 0.23% hits;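 active = mean luciferase reporter signal, scaled so untreated is 0 and the glycosylation-blocking control 100, at or above a set limit in every replicate; inconclusive = mean reaches the limit but not every replicate does; inactive = mean below the limit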;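 also: luciferase carries N-glycosylation sites so blocking glycosylation raises the light; 0% = median of neutral control wells and 100% = median of 100 nM tunicamycin wells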
Vif inh – HIV Vif self-association inhibitors, primary screen, imaging, HEK293T, single point; HEK293T cells, Vif self-association by quenched fluorescence, 24 h; 340,000 compounds, 0.35% hits; inhibition, % at 7.49 µM; in the data active = inhibition above about 50%, passing the limit was not always enough; inconclusive = no clear call, values can overlap the other calls; inactive = below about 31%
MsrA act – bovine MsrA enzyme activators, primary screen, biochemical, absorbance, HTS; AID 602163, 2012; purified bovine MsrA, absorbance read-out; 360,000 compounds, 0.3% hits; activation, % at 10.6 µM; in the data active = activation above about 7.5%;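 also: 0% = vehicle and 100% = reference activator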
Active calls of the source: *; i = inactive; ? = inconclusive; / = no result shown.

SMILES	UCH37 inh	aDG glyco up	MsrA inhibitor	N-glyco inh	Vif inh	MsrA act
Clc1cccc(CONC=Nc2ncnc3sccc23)c1	-1.8	/	/	/	/	/
Cc1cc(C)cc(NC(=O)c2sc3nc(C)cc(C)c3c2N)c1	-198.9	0.2	0.4	2.5	-7.1	-3.6
CC(C)C(NC(=O)c1ccccc1NC(=O)C(C)(C)C)C(=O)N1CCOCC1 (stereo unspecified)	0.4	0.0	1.0	2.1	69.1*	-1.1
CC(=NOC(=O)c1ccc(C)cc1)c1ccc(N2C(=O)C3CCCCC3C2=O)cc1 (stereo unspecified)	0.3	/	/	/	/	/
Cc1ccc(OCCCC(=O)NCc2ccco2)cc1	1.6	-0.2	0.4	2.0	2.7	-1.6
CC1=C(C(=O)Nc2ccc(CC(=O)NCc3ccccc3C)cc2)SCCO1	-2.0	-0.1	0.9	2.4	0.5	-1.1
CC(=O)N1CCc2c(sc(NC(=O)c3cccc(N4C(=O)CCC4=O)c3)c2C(N)=O)C1	12.1	-0.2	4.8*	0.2	-0.8	-2.5
Cc1cc(NS(=O)(=O)c2ccc(NC(=O)c3ccc(Cl)nc3)cc2)nc(C)n1	/	-0.1	0.6	1.8	/	-11.2
N#Cc1c(N=Cc2ccco2)sc2c1CCC2	2.4	/	/	/	/	/
Cc1oc(-c2ccc(Cl)cc2)nc1CN1CCC(C(=O)NCc2cccnc2)CC1	-0.6	1.7	/	-0.6	86.6*	-7.3
COC(=O)[C@@]1(C)[C@H]2C(=O)N(Cc3ccccc3)C(=O)[C@H]2[C@H]2CN=C(SCc3ccc(Cl)cc3)N21	-0.9	-0.1	1.8	-1.4	-8.3	-4.3
Cn1c(=O)c2c(nc(NCC3CCCO3)n2Cc2ccccc2)n(C)c1=O (stereo unspecified)	25.8*	0.0	0.4	4.1	9.3	0.3
CC(C)CNC(=O)c1c(N)n(N=Cc2ccccn2)c2nc3ccccc3nc12	5.3	/	/	/	/	/
Cc1ccc(S(=O)(=O)N(C(=O)c2ccco2)c2cc3sc(=O)oc3c3ccccc23)cc1	6.0	6.6*	2.0	5.4	-4.7	-2.0
CCOC(=O)/C(N=Nc1ccc(C(=O)O)cc1[N+](=O)[O-])=C(\C)O	23.3*	0.0	-0.1	0.1	4.7	-1.0
CC(=O)C1C(=O)c2c(cccc2[N+](=O)[O-])C1=Nc1ccccc1C (stereo unspecified)	2.3	/	1.0	/	/	/
CCOC(=O)C[C@@H](C#N)NC(=O)[C@@H]1CCCN1C(=O)[C@@H](NC(=O)c1ccc(N)c(Cl)c1)C(C)(C)C	/	-0.4	1.4	2.0	75.5*	1.6
Cc1cc(C)cc(OCC(=O)N/N=C/c2ccc([N+](=O)[O-])o2)c1	/	6.7	1.6	1.3	/	0.3
Cc1ccc(C(=O)NC(=C(Cl)Cl)S(=O)(=O)c2ccc(C)cc2)cc1	2.2	0.7	0.2	?	-2.5	-0.1
COc1cccc(NC(=O)c2ccc(NC(C)=O)cc2)c1	26.4*	0.1	0.4	1.7	16.5	0.0
COc1ccccc1N1CCN(C(=O)/C=C/c2c(Cl)nc3ccccn23)CC1	5.1	0.0	4.6*	3.1	-15.2	-14.2
COc1cccc(/C=C2\SC(=S)N(CCC(=O)N3CCCCC3)C2=O)c1	9.9	0.3	0.1	39.0*	3.4	-0.4
COc1cc(C=NNC(=O)CNC(=O)c2cccc([N+](=O)[O-])c2)ccc1O	0.8	/	/	/	/	/
O=C(c1ccccc1-c1ccccc1)N1CCN(c2ccccn2)CC1	0.6	-0.1	-0.1	50.2*	1.5	-1.1
CC(C)c1cc(-c2cc(-c3ccccc3)on2)nc(NC2CCCC2)n1	-18.2	0.2	0.7	-2.3	0.5	-1.4
SMILES	UCH37 inh	aDG glyco up	MsrA inhibitor	N-glyco inh	Vif inh	MsrA act
CC(C)c1c(C(=O)NN=Cc2ccc(C(F)(F)F)cc2)nnn1-c1nonc1N	4.8	/	/	/	/	/
O=C(CNc1ccccc1)NN=Cc1ccc([N+](=O)[O-])o1	10.8	/	/	/	/	/
O=c1[nH]nc(-c2ccc([N+](=O)[O-])o2)c(=O)[nH]1	9.2	-0.2	2.1	3.8	-4.2	-2.3
Cc1c(Cl)cccc1N=Cc1ccc([N+](=O)[O-])s1	7.6	-0.3	2.1	35.4*	-2.0	-1.8
O=C1c2ccccc2[C@@H]2C[C@@H](O)[C@H](Nc3cccc4ccccc34)CCN12	-17.3	0.2	0.3	7.5	83.0*	0.5
O=C(NNC1CC(=O)N(c2ccc(Cl)cc2)C1=O)c1ccccn1 (stereo unspecified)	25.6*	-0.1	2.7	0.5	3.9	-4.7
COc1ccccc1C(=O)COC(=O)C1(C)CC1(Cl)Cl (stereo unspecified)	4.5	-0.1	0.1	-0.8	71.0*	-2.8
Cc1ccc(C)c(/C(O)=C2\C(=O)C(=O)N(Cc3cccnc3)C2c2cccnc2)c1 (stereo unspecified)	11.1	-0.2	4.8*	2.1	7.0	-4.5
CC1CC2=C(CC1C=NNC(N)=S)C(C)(C)CCC2 (stereo unspecified)	1.9	/	/	/	/	/
CC1(C)CNc2cc([N+](=O)[O-])ccc2S1	25.7*	0.3	0.8	-1.4	12.2	-7.3
CN(Cc1ccccc1)C1=CC(=[N+]2CCCCC2)CC(C)(C)C1	11.9	0.5	4.7*	1.0	-12.0	-17.8
CCOC(=O)C1CCN(C(=O)COC(=O)c2ccc([N+](=O)[O-])o2)CC1	20.1*	0.4	-0.6	0.4	-1.1	-1.4
O=C(NN=Cc1c(Cl)[nH]c2ccccc12)c1ccc2c(c1)OCCO2	0.8	/	/	/	/	/
CCC(CC)Nc1ccc(C(CC(N)=O)NC(=O)Cc2ccc(Br)cc2)cc1[N+](=O)[O-] (stereo unspecified)	1.2	-0.3	-0.7	49.8*	/	-0.4
C=CCN1C(=O)CSC1=NS(=O)(=O)c1ccc(Cl)cc1	3.8	/	/	/	/	/
COc1ccc(-c2ccc(/C=C(\NC(=O)c3ccccc3)C(=O)N3CCOCC3)o2)cc1	12.4	0.3	4.6*	4.5	-2.0	-6.2
Cc1ccc(-c2nn3c(C)nnc3c3ccccc23)cc1S(=O)(=O)N(C)CCO	1.1	-0.4	-0.3	26.7*	17.4	-1.7
N#C/C(=C\Nc1ccc2cn[nH]c2c1)c1nc(-c2ccccc2)cs1	1.2	-0.3	1.1	4.7	1.2	-1.9
Fc1ccc(C=Nn2c(C3CCCCC3)n[nH]c2=S)cc1	1.4	/	/	/	/	/
Cc1ccnc(N/C=C(\C#N)c2nc(-c3cccc(Br)c3)cs2)c1	2.0	0.2	-1.1	-1.9	91.1*	-1.4
O=C1N=C(N2CCCCC2)S/C1=C\c1ccncc1	8.4	0.2	2.2	-0.1	-1.5	-2.9

From PubChem BioAssay
